These results are taken from PubChem BioAssay.

A short description of test [1]: Her2 expression decrease, cell viability multiplex – SKBR3 breast tumor cells, AlphaScreen, ATP viability, primary screen (AID 461;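 active = Her2 level under about 52% in both replicate screens, with viability over 70% of control, limit read from the data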;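 as to Her2 level: lower value means less Her2 protein in the cells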;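 as to viability: percent of carrier control wells set as 100% viability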). As to conditions: SKBR3 Her2 protein level, 18-24 h, measured here: SKBR3 viability, ATP luminescence, at 10 µM.
The target in test [2] is Receptor tyrosine-protein kinase erbB-2 (Homo sapiens) (UniProt P04626). The test is described as above. As to conditions: 18-24 h, at 10 µM, stronger effect = lower value.
Test [3] in a line: reduced viability of SK-BR-3 breast cancer cells – cell-based, 24 h, human, pilot screen (AID 572;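 active = viability at or below 10% of carrier control in both of two separate runs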;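 also: compound exposure lasted between 18 and 24 h rather than exactly 24 h; 100% = carrier-treated control wells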). As to conditions: SK-BR-3 viability, CellTiter-Glo luminescence, at 10 µM, stronger effect = lower value. In general terms: ATP-based viability assays read luminescence as a measure of living cells.
Test [4] in a line: HUVEC growth inhibition – cell-based, human, primary screen (AID 575;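 active = viability at or below 30% in both replicate assays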;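 also: 100% = median of untreated cell wells with 0.1% DMSO on each plate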). Conditions: HUVEC proliferation, CellTiter-Glo luminescence, 72 h; at 10 µM; stronger effect = lower value. An outline of the steps:
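Test system – primary HUVEC, no more than 12 passages · Dosing – one dose, 10 µM final, 0.1% DMSO · Times – 72 h treatment at 37 °C · Measured by – ATP-based CellTiter-Glo luminescent read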

Test [5] in a line: H69AR cell proliferation blockers – human, duplicate replicates, primary screen (AID 580).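 Also: 100% = mean luminescence of untreated wells and 0% = no signal.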 As to conditions: H69AR lung tumor cells viability, ATP luminescence, 72 h; at 10 µM; stronger effect = lower value.
Test [6] is described as follows: MRP1 drug-resistance reversers in H69AR cells – cell-based, doxorubicin co-treatment, pilot screen (AID 601;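 active = viability loss from added drug above about 55%, and viability with drug at most 40%, in both replicates, limit read from the data, passing the limit was not always enough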). Conditions: CellTiter-Glo, 72 h, at 10 µM; for differential viability (reversal): stronger effect = higher value.
The nature of test [7]: yeast transport mutant growth inhibition pilot in 384-well plates, post-Golgi transport modulator project (AID 636; in the data active = inhibition above about 31%). As to conditions: absorbance 615 nm, about 18 h, stronger effect = higher value.
Test [8] is described as follows: growth suppression of yeast trafficking mutant, preliminary HTS, modulators of trafficking downstream of Golgi apparatus project, 1536-format plate, OD 615 nm (AID 637; in the data active = inhibition above about 30%). Conditions: yeast transport mutant growth, absorbance 615 nm, 18 h; stronger effect = higher value.
The mark [9] stands for this setting: H69AR cells + 2 uM doxorubicin, measured here: viability with 2 uM doxorubicin, stronger effect = lower value.
Setting [10] is: H69AR cells, compound alone cytotoxicity.

Calls of active or inactive are those of the source.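 The calls were made as follows, unless noted: active = viability at or under a set limit in both replicates, limit being median viability minus 3 SD (cut at about 48% in these data, passing the limit was not always enough); inconclusive = at or under the limit in just one replicate; inactive = at or above the limit in both replicates.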

Receptor tyrosine-protein kinase erbB-2 (Homo sapiens), sequence (P04626 whole entry, looked up): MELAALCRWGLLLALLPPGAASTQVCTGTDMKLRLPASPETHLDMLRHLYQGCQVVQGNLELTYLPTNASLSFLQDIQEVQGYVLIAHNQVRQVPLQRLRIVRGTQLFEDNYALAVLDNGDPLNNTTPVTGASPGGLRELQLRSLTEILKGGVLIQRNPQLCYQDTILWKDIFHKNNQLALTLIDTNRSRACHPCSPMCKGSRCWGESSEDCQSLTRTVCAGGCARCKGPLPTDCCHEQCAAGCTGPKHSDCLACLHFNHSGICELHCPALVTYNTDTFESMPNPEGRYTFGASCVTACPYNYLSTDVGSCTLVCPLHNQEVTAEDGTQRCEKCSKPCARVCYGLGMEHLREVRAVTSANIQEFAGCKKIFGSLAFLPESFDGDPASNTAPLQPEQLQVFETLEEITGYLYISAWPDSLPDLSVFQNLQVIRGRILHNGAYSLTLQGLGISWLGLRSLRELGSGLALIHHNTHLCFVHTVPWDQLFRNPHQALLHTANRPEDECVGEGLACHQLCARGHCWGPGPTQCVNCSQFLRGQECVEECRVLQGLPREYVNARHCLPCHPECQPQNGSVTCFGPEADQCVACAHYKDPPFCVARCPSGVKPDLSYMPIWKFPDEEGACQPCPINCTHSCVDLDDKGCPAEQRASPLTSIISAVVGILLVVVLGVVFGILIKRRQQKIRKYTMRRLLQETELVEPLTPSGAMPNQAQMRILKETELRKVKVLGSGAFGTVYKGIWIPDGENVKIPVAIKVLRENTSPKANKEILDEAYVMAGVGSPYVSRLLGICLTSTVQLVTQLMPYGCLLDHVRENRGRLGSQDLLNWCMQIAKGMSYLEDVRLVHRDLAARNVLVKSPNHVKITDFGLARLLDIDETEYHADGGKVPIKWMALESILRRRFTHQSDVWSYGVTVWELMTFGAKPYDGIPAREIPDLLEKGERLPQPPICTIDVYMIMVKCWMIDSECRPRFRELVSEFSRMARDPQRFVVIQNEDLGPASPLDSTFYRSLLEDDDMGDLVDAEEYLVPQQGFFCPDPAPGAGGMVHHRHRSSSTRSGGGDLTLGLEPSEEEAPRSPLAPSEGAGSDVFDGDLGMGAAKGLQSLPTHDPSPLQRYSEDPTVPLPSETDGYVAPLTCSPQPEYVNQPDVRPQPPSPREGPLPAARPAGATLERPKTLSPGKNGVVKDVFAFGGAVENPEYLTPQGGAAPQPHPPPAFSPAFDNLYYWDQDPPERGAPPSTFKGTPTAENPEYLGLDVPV

For orientation: viability means a read-out of living cells in per cent, often relative to untreated cells. In general, inhibition refers to the drop in the measured response relative to a control, in per cent. `COc1ccc(S(=O)(=O)NCC(=O)N(CC(=O)NCC2CCCO2)c2ccccc2C)cc1` (stereo not given): the viability in test [1] was 123%; in test [3], 123% (inactive); in test [4] it was 107% (inactive); in test [5], 83.4% (inactive); in test [6] (setting [9]), 76.4%; in test [6] (setting [10]) it was 83.4%. For the same compound, the Her2 level in test [2] was 82% (inactive). For the same compound, the differential viability (reversal) in test [6] (H69AR cells + 2 uM doxorubicin) was 7.01% (inactive). For the same compound, the inhibition in test [7] is -3.73% (inactive); in test [8], -0.32% (inactive).
Regarding `COc1ccc2[nH]c(=O)c(CN(CCO)S(=O)(=O)c3ccc4c(c3)OCCO4)cc2c1`, the viability in test [1] was 85%; in test [3], 85% (inactive); in test [4] it was 99.8% (inactive); in test [5], 94% (inactive); in test [6] (setting [9]), 87%; in test [6] (setting [10]) it was 94%. Also, the Her2 level in test [2] was 97.5% (inactive). Moreover, in test [6] (H69AR cells + 2 uM doxorubicin), the differential viability (reversal) is 6.97% (inactive). Also, the inhibition in test [7] is -5.07% (inactive); in test [8], -2.3% (inactive).
As to `O=S(=O)(NCC1CCCO1)c1cc(Cl)ccc1Br` (stereo not given), the viability was 87.5% in test [1]; 87.5% (inactive) in test [3]; 109% (inactive) in test [4]; 96.5% (inactive) in test [5]; 94.1% in test [6] (setting [9]); 96.5% in test [6] (setting [10]). In addition, the Her2 level in test [2] was 121% (inactive). Besides, the differential viability (reversal) in test [6] (H69AR cells + 2 uM doxorubicin) is 2.42% (inactive). The inhibition in test [7] was 3.25% (inactive); in test [8] it was 4% (inactive).
Turning to `COc1ccc2nc(NC(=O)c3ccoc3C)sc2c1`, the viability in test [1] is 99%; in test [3], 99% (inactive); in test [4], 23.9% (active); in test [5], 26.1% (active); in test [6] (setting [9]) it was 39.8%; in test [6] (setting [10]), 26.1%. For the same compound, in test [2], the Her2 level is 87.5% (inactive). Further, the differential viability (reversal) in test [6] (H69AR cells + 2 uM doxorubicin) is -13.7% (inactive). Also, the inhibition in test [7] is -3.82% (inactive); in test [8], 6.33% (inactive).
For `O=C(CSc1nnc(-c2cccnc2)o1)OC1CCCCC1`, the viability was 110% in test [1]; 110% (inactive) in test [3]; 95.8% (inactive) in test [4]; 101% (inactive) in test [5]; 87.9% in test [6] (setting [9]); 101% in test [6] (setting [10]). Moreover, in test [2], the Her2 level was 110% (inactive). Further, the differential viability (reversal) in test [6] (H69AR cells + 2 uM doxorubicin) was 13.2% (inactive). Besides, the results for the inhibition in test [7] and in test [8] were -7.87% (inactive) and 0.48% (inactive), respectively.
As for `COc1ccccc1OCCOc1ccccc1/C=N/n1cnnc1`, the viability is 81.5% in test [1]; 81.5% (inactive) in test [3]; 96.4% (inactive) in test [4]; 70.9% (inactive) in test [5]; 93.5% in test [6] (setting [9]); 70.9% in test [6] (setting [10]). Moreover, the Her2 level in test [2] is 104% (inactive). Besides, the differential viability (reversal) in test [6] (H69AR cells + 2 uM doxorubicin) is -22.5% (inactive). Also, the inhibition in test [7] was 1.28% (inactive); in test [8], -5% (inactive).
`COc1ccc(N2CCN(CCCNC(=O)C3CCCN(S(=O)(=O)c4cnc[nH]4)C3)CC2)cc1` (stereo not given): the viability was 95.5% in test [1]; 95.5% (inactive) in test [3]; 93.4% (inactive) in test [4]; 103% (inactive) in test [5]; 89% in test [6] (setting [9]); 103% in test [6] (setting [10]). The Her2 level in test [2] was 102% (inactive). For the same compound, the differential viability (reversal) in test [6] (H69AR cells + 2 uM doxorubicin) was 14% (inactive). Besides, the inhibition was -4% (inactive) in test [7] and -4.26% (inactive) in test [8].
Consider `O=c1c2ccccc2sn1-c1ccc(S(=O)(=O)N2CCCCC2)cc1`, for which the viability in test [1] was 91.5%; in test [3], 91.5% (inactive); in test [4], 83.9% (inactive); in test [5], 78.1% (inactive); in test [6] (setting [9]), 72.3%; in test [6] (setting [10]), 78.1%. For the same compound, the Her2 level in test [2] is 81.5% (inactive). Also, the differential viability (reversal) in test [6] (H69AR cells + 2 uM doxorubicin) was 5.85% (inactive). Also, the inhibition was -5.54% (inactive) in test [7] and 9.17% (inactive) in test [8].
For `O=C(O)C1CCCCC1C(=O)NCCc1ccccc1` (stereo not given), the viability is 87.5% in test [1]; 87.5% (inactive) in test [3]; 103% (inactive) in test [4]; 99.2% (inactive) in test [5]; 92% in test [6] (setting [9]); 99.2% in test [6] (setting [10]). The Her2 level in test [2] was 104% (inactive). For the same compound, the differential viability (reversal) in test [6] (H69AR cells + 2 uM doxorubicin) was 7.15% (inactive). Also, the results for the inhibition in test [7] and in test [8] were 0.55% (inactive) and 10.3% (inactive), respectively.
For the compound `O=C(c1ccco1)N(Cc1cc2ccccc2[nH]c1=O)C1CCCCC1`, the viability was 98.5% in test [1]; 98.5% (inactive) in test [3]; 91.7% (inactive) in test [4]; 95% (inactive) in test [5]; 82.1% in test [6] (setting [9]); 95% in test [6] (setting [10]). Moreover, the Her2 level in test [2] was 103% (inactive). For the same compound, the differential viability (reversal) in test [6] (H69AR cells + 2 uM doxorubicin) is 12.9% (inactive). The values for the inhibition in test [7] and in test [8] were 0.39% (inactive) and -6.35% (inactive), respectively.
With `Cc1cnc(SCCc2ccncc2)nc1C`, the viability in test [1] was 97%; in test [3], 97% (inactive); in test [4] it was 109% (inactive); in test [5], 86.6% (inactive); in test [6] (setting [9]), 76.9%; in test [6] (setting [10]), 86.6%. In addition, the Her2 level in test [2] was 109% (inactive). Besides, the differential viability (reversal) in test [6] (H69AR cells + 2 uM doxorubicin) is 9.61% (inactive). Also, the inhibition was -2.05% (inactive) in test [7] and 5.17% (inactive) in test [8].
In the case of `Cc1cccn2cc(-c3ccccc3)nc12`, the viability in test [1] is 78%; in test [3], 78% (inactive); in test [4] it was 79.2% (inactive); in test [5] it was 91.5% (inactive); in test [6] (setting [9]), 80.3%; in test [6] (setting [10]), 91.5%. Besides, in test [2], the Her2 level was 77% (inactive). Further, in test [6] (H69AR cells + 2 uM doxorubicin), the differential viability (reversal) is 11.1% (inactive). In addition, the inhibition in test [7] was -1.45% (inactive); in test [8], 2.55% (inactive).
Consider `CN(c1ccccc1C(N)=O)S(=O)(=O)c1ccccc1`, for which the viability in test [1] was 105%; in test [3], 105% (inactive); in test [4], 101% (inactive); in test [5], 92.7% (inactive); in test [6] (setting [9]) it was 85.7%; in test [6] (setting [10]), 92.7%. Moreover, in test [2], the Her2 level is 86% (inactive). In addition, the differential viability (reversal) in test [6] (H69AR cells + 2 uM doxorubicin) is 7.05% (inactive). The inhibition in test [7] was -6.53% (inactive); in test [8] it was -0.48% (inactive).
For `CC(=O)c1c(C)nc(C)nc1NC(=O)Cc1ccccc1`, the viability is 106% in test [1]; 106% (inactive) in test [3]; 93.9% (inactive) in test [4]; 93.9% (inactive) in test [5]; 100% in test [6] (setting [9]); 93.9% in test [6] (setting [10]). For the same compound, the Her2 level in test [2] was 102% (inactive). Besides, the differential viability (reversal) in test [6] (H69AR cells + 2 uM doxorubicin) was -6.36% (inactive). The inhibition in test [7] is -5% (inactive); in test [8] it was -3.55% (inactive).
In the case of `CCc1nnc(NC(=O)c2cccc(C(=O)Nc3nnc(CC)s3)n2)s1`, the viability in test [1] is 53.5%; in test [3] it was 53.5% (inactive); in test [4] it was 3.29% (active); in test [5], 8.87% (active); in test [6] (setting [9]), 7.54%; in test [6] (setting [10]) it was 8.87%. In test [2], the Her2 level is 72% (inactive). In test [6] (H69AR cells + 2 uM doxorubicin), the differential viability (reversal) was 1.33% (inactive). Moreover, the values for the inhibition in test [7] and in test [8] were 83.5% (active) and 73% (active), respectively.
